Active and inactive are the calls of the source. The rule behind the calls is not given here. Where a SMILES comes first, the peptide text is derived from it. [ ]: non-standard residue; d: D form. ξ: configuration not given here. Aoe(9ξ) = N[C@@H](CCCCCC(=O)C1CO1)C(=O)O; dPip = O=C(O)[C@H]1CCCCN1
How the values were obtained:
MIA PaCa-2 [1] = assay: (§1) Antiproliferative activity against human MIAPaCa2 cells after 48 hrs by MTT assay; assay type: functional
Method in brief: (§2)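 Cells held in RPMI with 5% FetalClone III and penicillin/streptomycin (50 U/mL, 50 μg/mL); hTERT-HPNE also given 10 ng/mL recombinant human EGF; used within 3 months of thaw. 48 h compound exposure, DMSO ≤1% final, then MTT.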

[2] = Antiproliferative activity against hTERT expressing immortalized human HPNE cells after 48 hrs by MTT assay; assay type: functional; settings: for CC50: read-out: LC50 (the source's name); method in brief: as §2
[3] = as §1; assay type: functional; settings: MIA PaCa-2, 48 h; method in brief: as §2
[4] = Antiproliferative activity against human PANC1 cells after 48 hrs by MTT assay; assay type: functional; settings: PANC-1, 48 h; for CC50: read-out: LC50 (the source's name); method in brief: as §2
[5] = target: Histone deacetylase (Homo sapiens) (UniProt Q13547+O15379+Q9UBN7+Q92769+Q9UQL6+Q8WUI4+Q9BY41+Q96DB2+P56524+Q9UKV0+Q969S8); assay: Inhibition of HDAC in human HeLa cell lysates after 30 mins by fluorescence based assay; assay type: protein assay
Method in brief: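 Fluorometric kit assay using HeLa cell lysate with 100 μM acetylated substrate in assay buffer. Compound added at 20-fold stock, 30 min at 30 °C. Developer then releases the fluorophore from deacetylated substrate; read at ex 355/em 460 nm. Triplicate wells normalized to signal without inhibitor; IC50 by nonlinear regression.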

MIA PaCa-2 [6] = assay: Induction of cell cycle arrest in human MIAPaCa2 cells assessed as accumulation at G1 phase at 20 nM after 20 hrs by propidium iodide staining based flow cytometry (reference value: 50.2%); assay type: functional
Method in brief: (§3)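 MIA PaCa-2 cells exposed 20 h to 8 or 20 nM, with vehicle-treated cells as comparison. Cells stained with propidium iodide and analysed by flow cytometry. Cell cycle phase distributions calculated by modelling software.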

MIA PaCa-2 [7] = assay: Induction of cell cycle arrest in human MIAPaCa2 cells assessed as accumulation at S phase at 8 nM after 20 hrs by propidium iodide staining based flow cytometry (reference value: 30.6%); assay type: functional; method in brief: as §3
MIA PaCa-2 [8] = assay: Induction of PARP cleavage in human MIAPaCa2 cells at 8 nM after 20 hrs by SDS-PAGE and immunoblotting; assay type: functional, cell-based
Method in brief: (§4)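 MIA PaCa-2 cells treated 20 h with vehicle, 8 or 20 nM. Total cell lysates run on SDS-PAGE and immunoblotted with a PARP antibody recognizing full-length and cleaved forms. Detection by HRP-conjugated secondary antibody.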

MIA PaCa-2 [9] = assay: Induction of PARP cleavage in human MIAPaCa2 cells at 20 nM after 20 hrs by SDS-PAGE and immunoblotting; assay type: functional, cell-based; method in brief: as §4
MIA PaCa-2 [10] = assay: Antiproliferative activity against human MIAPaCa2 cells exposed to 25 nM compound incubated in human serum for 5 to 30 mins measured after 48 hrs by MTT assay; assay type: functional, cell-based
Method in brief: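 Compound DMSO stock mixed 1:10 with human type AB serum and held at room temperature for 5, 10, 15 or 30 min. Aliquots then added to 5000 MIA PaCa-2 cells per well, 25 nM final. Cells grown 48 h, then viability read by MTT.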

[11] = Half life in rat whole blood; assay type: ADME, tissue-based
[12] = Half life in freshly prepared rat serum; assay type: ADME, cell-free

With `O=C(CCCCC[C@@H]1NC(=O)[C@H]2CCCCN2C(=O)[C@H](Cc2ccccc2)NC(=O)[C@H](Cc2ccccc2)NC1=O)C1CO1` (some centres undefined) (cyclo(FF[dPip][Aoe(9ξ)])) the “growth inhibition (GI)” value (MIA PaCa-2 [1]) was “Active”.

`O=C(CCCCCCC(=O)Nc1ccccc1)NO` [VORINOSTAT] gave a TGI [2] greater than 10 µM, a CC50 [2] greater than 10 µM and a CC50 ([3]; read-out: LC50 (the source's name)) of 4.85 µM. For the same compound, the CC50 [4] was greater than 10 µM.

In the case of `C[C@@H]1NC(=O)[C@H](CCCCCC(=O)[C@@H]2CO2)NC(=O)[C@H]2CCCN2C(=O)[C@H](Cc2ccccc2)NC1=O`, the inhibition [5] is reported as “Dose-dependent effect”, the Activity (MIA PaCa-2 [6]) is reported as 19.6% and the TGI [2] is reported as 0.66 µM. The CC50 [2] was greater than 10 µM, the Activity (MIA PaCa-2 [7]) was 34.6% and the Activity (MIA PaCa-2 [8]) was “Active”. For the same compound, the Activity (MIA PaCa-2 [9]) was “Active”, the TGI [3] was 0.0088 µM and the inhibition (MIA PaCa-2 [10]) was “Active”. It also gave a TGI [4] of 0.05 µM and a CC50 [4] greater than 10 µM.

With `CC1(C)NC(=O)[C@H](CCCCCC(=O)[C@H]2CO2)NC(=O)[C@H]2CCCN2C(=O)[C@H](Cc2ccccc2)NC1=O` [CHLAMYDOCIN] the half-life [11] was 0.68 to 3.6 min and the half-life [12] was 8.7 min.

In the case of `CCC(=O)CCCCC[C@@H]1NC(=O)[C@H]2CCCCN2C(=O)[C@H]([C@@H](C)CC)NC(=O)[C@H](Cc2cn(OC)c3ccccc23)NC1=O`, the “growth inhibition (GI)” value (MIA PaCa-2 [1]) is reported as “Active”.
